The list is not random: actives were taken first. Their share in the collection is about 3.5%.
MEKK2 WT-MEK5: raises or lowers MEK5 binding to wildtype human MEKK2 PB1 domain; bead flow cytometry, Alexa488-MEK5 binding to MEKK2 WT; actives lie on both sides; binding response (% of control), % at 10 µM; 290,000 tested, 1.1% active; Q9Y2U5; AID 1531; in the data active = binding response below about 67% or above about 130%; inconclusive = no clear call, values can overlap the other calls; inactive = in between
ABCB1 inh: human ABCB1 inhibition, ABCG2 as counter-screen; P08183; CCRF-Adr cells, JC-1 efflux, flow cytometry; inhibition, % at 6.6 µM; 190,000 tested, 0.067% active; AID 1326; in the data active = inhibition above about 40%;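 note: 0% = vehicle and 100% = reference inhibitor; higher value means more JC-1 retained so stronger ABCB1 efflux block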
ABCG2 inh: blocks JC-1 efflux by human ABCG2 transporter; Q9UNQ0; IgMXP3 cells, flow cytometry; inhibition, % at 6.6 µM; 190,000 tested, 0.1% active; AID 1325;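 active = inhibition above 80%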;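 note: 0% = DMSO and 100% = nicardipine control wells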
Target sequence (Q9UNQ0 whole entry, looked up): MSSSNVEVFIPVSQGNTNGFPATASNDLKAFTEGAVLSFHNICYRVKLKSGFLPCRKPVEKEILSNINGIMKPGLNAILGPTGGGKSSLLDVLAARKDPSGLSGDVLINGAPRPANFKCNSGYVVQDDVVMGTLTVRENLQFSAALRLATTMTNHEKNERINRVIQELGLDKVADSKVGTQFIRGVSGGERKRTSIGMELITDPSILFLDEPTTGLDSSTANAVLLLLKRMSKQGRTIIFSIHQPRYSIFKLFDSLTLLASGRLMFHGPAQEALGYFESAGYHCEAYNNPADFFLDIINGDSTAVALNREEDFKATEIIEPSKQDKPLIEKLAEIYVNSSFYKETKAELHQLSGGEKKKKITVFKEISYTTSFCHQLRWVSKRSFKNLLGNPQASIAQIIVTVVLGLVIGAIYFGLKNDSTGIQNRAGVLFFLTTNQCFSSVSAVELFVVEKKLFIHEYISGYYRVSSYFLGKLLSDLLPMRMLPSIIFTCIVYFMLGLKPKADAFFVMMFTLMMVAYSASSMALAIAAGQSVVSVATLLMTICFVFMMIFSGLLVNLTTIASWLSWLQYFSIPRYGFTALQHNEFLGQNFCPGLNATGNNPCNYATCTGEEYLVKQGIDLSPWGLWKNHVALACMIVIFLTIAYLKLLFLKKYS
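Incubation: cells with compound and JC-1, 10 min at 25 °C, rotating, no wash / Test system: IgMXP3 (ABCG2) plus far-red-tagged CCRF-Adr (ABCB1) cells / Compound dosing: one concentration, 6.6 µM final / Also added: JC-1 fluorescent substrate / Evaluation: efflux inhibition in percent versus controls / Detection: flow cytometry, 530 nm JC-1 signal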
MEKK2 mut-MEK5: signal of MEK5 binding to mutant human MEKK2 PB1 domain; bead flow cytometry, Alexa488-MEK5 binding to MEKK2 mutant; percent response, % at 10 µM; 290,000 tested, 0.35% active; AID 1530; in the data active = percent response above about 24%, passing the limit was not always enough
MEKK3 PB1 HTS: MEKK3-MEK5 PB1 interaction, increase or decrease. Q99759. AID 1529. binding response (% of control), % at 10 µM. bead-based flow cytometry, Alexa488-MEK5 binding to MEKK3; actives lie on both sides; 0 = blocked by unlabeled MEK5, 100 = vehicle. 290,000 tested, 1.4% active;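 active = binding response more than 3 SD above or below the average of its plate-row segment, actives on both sides; inconclusive = wells at one plate position flagged as instrument error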;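 note: Alexa488 bead fluorescence after subtracting the streptavidin-only scavenger bead signal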
WT yeast gro inh: growth inhibition of WT yeast, mitochondrial fusion screen; 190,000 tested, 2.1% active; mitochondrial fusion phenotypic screen, WT strain; inhibition, % at 10 µM; in the data active = inhibition above about 58%; tested in S. cerevisiae
MEKK2wt confirm: raises or lowers MEK5 binding to wildtype human MEKK2, retest; shares compounds with MEKK3 PB1 HTS; bead flow cytometry, Alexa488-MEK5 binding to MEKK2 WT; actives lie on both sides; binding response (% of control), % at 10 µM; 5,900 tested, 2.4% active; in the data active = binding response below about 16% or above about 210%; inactive = in between
MEKK2mut confirm: signal of MEK5 binding to mutant human MEKK2, retest; shares compounds with MEKK3 PB1 HTS; bead flow cytometry, Alexa488-MEK5 binding to MEKK2 mutant; percent response, % at 10 µM; 5,900 tested, 2% active; in the data active = percent response mostly above about 71%, no sharp cut-off; inactive = mostly below about 38%;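 note: higher means compound restores mutant binding toward wildtype level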
MEKK3-MEK5 inh: confirmation of inhibitors of MEK5 binding to human MEKK3; shares compounds with MEKK3 PB1 HTS; bead flow cytometry, Alexa488-MEK5 binding to MEKK3; hits give low values; binding response (% of control), % at 10 µM; 5,900 tested, 1.8% active;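 active = binding response below 72% of control, or above a set upper limit, though filed actives all read lower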;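 note: 100% = DMSO only wells and 0% = binding blocked by excess unlabeled MEK5; lower values mean stronger disruption of MEK5 binding to MEKK3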
Starred values were filed as active, the others as inactive; ? = inconclusive; nt = no result given; [ ] = dose if it differs, or a comment.

SMILES	MEKK2 WT-MEK5	ABCB1 inh	ABCG2 inh	MEKK2 mut-MEK5	MEKK3 PB1 HTS	WT yeast gro inh	MEKK2wt confirm	MEKK2mut confirm	MEKK3-MEK5 inh
COc1cc(NC(=O)CCc2nnc3ccc(N4CCCCC4)nn23)cc(OC)c1OC	98.0	nt	nt	5.0	101.0	nt	nt	nt	nt
Cc1nn(CCC(=O)NNC(=S)Nc2ccc(F)cc2)c(C)c1Br	104.0	1.4	11.1	0.0	129.0*	2.0	102.0	3.0	102.0
CN(CC(=O)Nc1ccccc1C(=O)N1CCCC1)S(=O)(=O)c1ccc(Cl)cc1	101.0	0.9	0.9	0.0	100.0	-1.9	nt	nt	nt
CCN(CC)S(=O)(=O)c1cccc(-c2nnc(SCC(=O)NC)n2N)c1	7.0*[inhibitor]	1.2	0.6	-17.0	6.0*[inhibitor]	-5.0	114.0	10.0	107.0
CCOC(=O)N1CCN(C(=O)CN(C)S(=O)(=O)c2ccc(F)cc2)CC1	103.0	nt	nt	1.0	100.0	nt	nt	nt	nt
Cc1ccc(S(=O)(=O)Nc2ccsc2C#N)cc1	102.0	nt	nt	5.0	101.0	nt	nt	nt	nt
Cn1ccnc1SCC(=O)N1CCN(S(=O)(=O)c2ccccc2)CC1	4.0*[inhibitor]	0.5	1.6	2.0	4.0*[inhibitor]	-1.4	99.0	7.0	102.0
CCCCn1c(N)c(N(CC(C)C)C(=O)CCC2CCCCC2)c(=O)[nH]c1=O	105.0	nt	nt	7.0	99.0	nt	nt	nt	nt
CCOC(=O)c1cnc2cc(Cl)c(OC)cc2c1NCC1CCCO1 (stereo not drawn)	136.0*	11.8	6.8	13.0	115.0	-6.0	104.0	-1.0	106.0
C/C(=N\OC(=O)c1c(-c2ccccc2Cl)noc1C)c1ccncc1	55.0	0.0	5.2	-16.0	48.0*[inhibitor]	-8.4	106.0	4.0	103.0
COc1ccc(/C=N/NC(=O)c2ccc(O)cc2)cc1CN1CCCc2ccccc21	44.0*[inhibitor]	-0.6	-0.5	24.0	97.0	1.7	88.0	-9.0	103.0
CCN1CCN(Cc2ccc(NC(=O)c3cc(NC(=O)c4nccnc4N)cc(OC)c3)cc2C(F)(F)F)CC1	164.0*	nt	nt	22.0	123.0*	nt	144.0	21.0	102.0
COc1ccc(C(C(=O)NC2CCCC2)N(Cc2cccnc2)C(=O)c2snc(C(N)=O)c2N)cc1 (stereo not drawn)	104.0	nt	nt	5.0	104.0	nt	nt	nt	nt
COCCCN1CN(S(=O)(=O)c2ccc(Cl)cc2)c2nc3ccccc3nc21	99.0	0.4	1.2	10.0	97.0	0.4	nt	nt	nt
C#CCOCCOCCOCCNc1nc(N2CCN(C(=O)[C@H](CCCCN)n3cc([C@@H](N)C(C)CC)nn3)CC2)nc(N2CCN(C(=O)[C@H](Cc3ccc(O)cc3)n3cc([C@@H](N)CC(C)C)nn3)CC2)n1 (stereo partly drawn)	158.0*	-0.3	-0.6	43.0	110.0	1.6	135.0	22.0	107.0
COc1cc(C(=S)N2CCOCC2)cc(OC)c1O	57.0	nt	nt	-17.0	42.0*[inhibitor]	nt	109.0	15.0	107.0
N#Cc1ccc(NC(=O)Nc2cccc(C#N)c2)cc1	107.0	nt	nt	6.0	106.0	nt	nt	nt	nt
CC1CN(Cc2cn(C)nc2-c2ccc(Oc3ccccc3)cc2)CCN1C (stereo not drawn)	172.0*	1.1	0.0	49.0	112.0	-14.3	109.0	0.0	98.0
CCOc1ccc(Nc2c3ccccc3nc3ccccc23)cc1	149.0*	nt	nt	30.0	104.0	nt	136.0	19.0	107.0
Cc1cccc(C(=O)N[C@H](C(=O)Nc2nc3ccccc3[nH]2)C(C)C)c1	120.0	0.4	1.8	5.0	132.0*	-11.1	99.0	-5.0	102.0
Cc1ccc(C)c(N2CCN(C(=O)CN3C(=S)NC(C)(C)CC3C)CC2)c1 (stereo not drawn)	102.0	0.8	1.0	2.0	104.0	9.2	nt	nt	nt
CC/C(=C(\c1ccc(O)cc1)c1ccc(OCCN(C)C)cc1)c1ccccc1	180.0*	nt	3.8	43.0	78.0	56.4	182.0	39.0	102.0
CCCCn1nc(C(=O)Oc2ccc3c(C)cc(=O)oc3c2)c2ccccc2c1=O	102.0	0.9	1.5	0.0	120.0	-2.7	nt	nt	nt
CSc1cccc(NC(=S)N2CCC(c3ccccc3)C2)c1 (stereo not drawn)	106.0	nt	nt	10.0	107.0	nt	nt	nt	nt
Cc1[nH]c(=O)c(C#N)c2c1CSC(C)(C)C2	97.0	0.9	1.9	-4.0	94.0	9.3	nt	nt	nt
SMILES	MEKK2 WT-MEK5	ABCB1 inh	ABCG2 inh	MEKK2 mut-MEK5	MEKK3 PB1 HTS	WT yeast gro inh	MEKK2wt confirm	MEKK2mut confirm	MEKK3-MEK5 inh
NS(=O)(=O)c1ccc(NC(=O)COC(=O)COc2ccc(Cl)cc2)cc1	77.0	1.1	4.2	3.0	96.0	-1.3	nt	nt	nt
COC(=O)C(=NNc1c(C)n(C)n(-c2ccccc2)c1=O)C(=O)OC	112.0	0.8	4.4	1.0	141.0*	2.9	72.0	-16.0	74.0
COc1ccc(C(=O)N2CCCC(Nc3ccc(F)cc3)C2)c(OC)c1 (stereo not drawn)	109.0	nt	nt	8.0	106.0	nt	nt	nt	nt
CC1CCCC(C)N1C(=O)COc1ccc(C(=O)N/N=C/c2ccc(C(=O)O)cc2)cc1 (stereo not drawn)	99.0	0.2	-0.4	-1.0	100.0	6.3	nt	nt	nt
O=C(CSc1nc2ccccc2c(=O)n1-c1ccc(OC(F)F)cc1)NCc1cccs1	105.0	1.3	5.0	0.0	138.0*	3.5	100.0	0.0	102.0
C=CCC(C)(NCc1ccccc1)c1ccco1 (stereo not drawn)	2.0*[inhibitor]	0.6	3.3	-16.0	2.0*[inhibitor]	1.2	106.0	1.0	97.0
